Compound activity (PubChem)
M1 antagonist: antagonists of rat M1 muscarinic receptor. AID 628. P08482. CHO-M1 cells, Fluo-4 calcium, ACh EC80 antagonist mode; active compounds read low. 64,000 tested, 3.4% active. B-score at 10 µM;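 active means calcium fluorescence response, raw or row-and-column corrected B-score, differing from the plate sample mean either way at a set confidence level, mostly lower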
D1 allo mod: allosteric modulators of human D1 dopamine receptor; P21728; HEK293 D1, CRE-luciferase, dopamine EC30 potentiation; actives deviate in either direction; B-score at 10 µM; 58,000 tested, 5.9% active; AID 641;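 active means luminescence count or its row- and column-corrected plate score outside the 99.7% band of the plate's sample wells, on either side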
Htt clearance: mutant huntingtin protein clearance | HeLa Exon1htt(103Q)mCFP, aggregate imaging; zero = plate's median compound well | inhibition, % at 1.5 µM | 47,000 tested, 0.42% active | AID 853;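 active means inhibition of aggregate fluorescence above about 70%, also judged a hit by eye on the cell image, limit read from the data, passing the limit was not always enough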;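 further: cells exposed to compound for three days before fixation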
SF-1 act: SF-1 (human) activation; Q13285; CHO-K1 Gal4-SF-1 LBD luciferase reporter; % increase over DMSO SF-1-specific signal; activation, % at 10 µM; 65,000 tested, 1.9% active; AID 522;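 active means activation above the mean activation of all tested compounds plus 3 SD, cut at about 50% in these data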
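System: CHO-K1 cells with Gal4–hSF-1 LBD chimera plus Gal4-driven luciferase; quantity: 4,000 CHO-K1 cells per well; compound: one dose, 10 µM compound, 1% DMSO; times: 20 h compound treatment, 37 °C; measured by: SteadyLite luciferase luminescence; read-out: percent activation versus DMSO; benchmarks: DMSO and mock-transfected background; replicates: one test per compound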
RORa activator: activators of human nuclear receptor RORA | P35398 | CHO-K1 Gal4-RORA LBD luciferase reporter, luminescence; percent increase over mock-subtracted basal signal | activation, % at 10 µM | 65,000 tested, 1.5% active;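 active means activation above the mean of all tested compounds plus 3 SD, cut at about 49% in these data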
Target sequence (P35398 whole entry, looked up, the tested form may be a part): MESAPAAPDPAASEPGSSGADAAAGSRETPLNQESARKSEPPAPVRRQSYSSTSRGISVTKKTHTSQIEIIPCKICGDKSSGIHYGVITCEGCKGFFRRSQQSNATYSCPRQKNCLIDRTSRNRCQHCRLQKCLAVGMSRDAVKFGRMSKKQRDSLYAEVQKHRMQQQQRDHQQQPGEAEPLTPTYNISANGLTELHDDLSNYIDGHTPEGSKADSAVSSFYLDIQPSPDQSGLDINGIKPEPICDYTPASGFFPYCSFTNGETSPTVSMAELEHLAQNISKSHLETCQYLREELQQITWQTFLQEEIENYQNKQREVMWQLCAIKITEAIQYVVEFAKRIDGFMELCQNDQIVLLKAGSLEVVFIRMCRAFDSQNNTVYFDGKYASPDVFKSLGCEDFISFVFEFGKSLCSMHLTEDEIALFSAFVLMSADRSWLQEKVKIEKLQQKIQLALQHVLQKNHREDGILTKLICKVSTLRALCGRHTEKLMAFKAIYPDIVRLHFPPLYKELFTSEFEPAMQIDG
M1 ag: M1 muscarinic receptor agonism | CHO-M1 cells, Fluo-4 calcium fluorescence, agonist mode; active compounds read high | B-score at 10 µM | 64,000 tested, 3% active | AID 626;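 active means fluorescence rise, raw or as B-score row- and column-corrected plate score, outside the 99.7% band of its plate's samples, either direction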
D1 mod confirm: D1 receptor (human) allosteric modulation, confirmed; shares compounds with D1 allo mod; HEK293 D1 CRE-luciferase, dopamine EC30 potentiation; active compounds read high; luminescence at 10 µM; 2,200 tested, 88% active;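 active means luminescence in either of two replicates above the same-plate mean plus 3 SD of the low-dose dopamine control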
D1 no dopamine: secondary test of D1 modulators: activity without dopamine | shares compounds with D1 allo mod | HEK293 D1 CRE-luciferase, luminescence, no dopamine; active compounds read high | luminescence at 10 µM | 1,900 tested, 0.8% active | AID 646; in the data active means luminescence above about 3900
Isoprot counter: counter-screen for D1 modulators: isoproterenol response in HEK293 cells; HEK293 D1 CRE-luciferase, isoproterenol EC30 counter-screen; shares compounds with D1 allo mod; AID 647; calls only at 10 µM; 2,200 tested, 63% active;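 active means luminescence in either replicate above plate mean of wells with a partly effective reference agonist dose plus 3 SD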;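 further: isoproterenol raises cAMP through native beta-adrenoceptor Gs so signal bypasses D1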
Of the large screens only hits and unclear results are named; the others gave an inactive call (follow-up assays come after a bar, where shown). Shown are actives, neighbours in structure and some others; about 11% of the full set was active somewhere.

C=CCn1c(SCC(=O)NC2CCCCC2)nnc1C(C)NC(=O)c1cccs1 (stereo unspecified)	none (no result: Htt clearance)
COCCNC(=O)c1cc2c(-c3ccc(Cl)cc3)nn(C)c2s1	none (no result: D1 allo mod)
CCOC(=O)/C=C1\SCC(=O)N1CCOc1cccc(Br)c1	none (no result: Htt clearance)
Cc1nc2sc(C(c3ccccc3)N3CCN(C)CC3)c(O)n2n1 (stereo unspecified)	none (no result: Htt clearance)
COc1cc2c(cc1OC)CN(C(=O)CSc1n[nH]c(N)n1)CC2	D1 allo mod 13 | D1 mod confirm 16292 | D1 no dopamine inactive | Isoprot counter active
CC(OC(=O)c1ccco1)C(=O)NC1CCCCC1 (stereo unspecified)	none (no result: Htt clearance)
CCNc1nc(NCC)n2c(SCc3nc4ccccc4c(=O)[nH]3)nnc2n1	D1 allo mod 27 | D1 mod confirm 21452 | D1 no dopamine inactive | Isoprot counter active
COc1cc2c(cc1OC)CN(C(=O)CCCN1C(=O)c3ccccc3C1=O)CC2	D1 allo mod 5 | D1 mod confirm 7424 | D1 no dopamine inactive | Isoprot counter active
CCOC(=O)c1c(NS(C)(=O)=O)sc2c1CCC(C)C2 (stereo unspecified)	D1 allo mod 9.2 | D1 mod confirm 13356 | D1 no dopamine inactive | Isoprot counter active
Cc1ccc(C)c(OCCOCCN2CCOCC2)c1	none (no result: Htt clearance)
CCc1[nH]nc2c1C(c1cccnc1)C(C#N)=C(N)O2 (stereo unspecified)	none
OC[C@H]1O[C@@H](n2cnc3c(NC4CCCC4)ncnc32)[C@H](O)[C@@H]1O	D1 allo mod 5.5 (no result: Htt clearance) | D1 mod confirm 7504 | D1 no dopamine inactive | Isoprot counter active
CCOc1c(S(=O)(=O)N2CCCC2)ccc(Cl)c1Cl	D1 allo mod 12 (no result: Htt clearance) | D1 mod confirm 11948 | D1 no dopamine inactive | Isoprot counter active
Cc1csc2ncc(C(=O)NC(C)c3ccccc3)c(=O)n12 (stereo unspecified)	none (no result: D1 allo mod, Htt clearance)
CCOC(=O)CCn1cc(F)c(=O)n(Cc2ccccc2)c1=O	none
COc1ccc(-c2coc3cc(O)cc(O)c3c2=O)cc1	D1 allo mod 6.2, SF-1 act 97 (no result: Htt clearance) | D1 mod confirm 9820 | D1 no dopamine inactive | Isoprot counter inactive
CSc1nc(N2CCOCC2)c2c3c(sc2n1)CCCC3	D1 allo mod 10.9 | D1 mod confirm 11612 | D1 no dopamine inactive | Isoprot counter active
COC(=O)c1ccccc1NC(=O)C1COc2ccccc2O1 (stereo unspecified)	none (no result: D1 allo mod, Htt clearance)
Cn1c2c(c3ccccc31)CC/C2=N\O	D1 allo mod 4.7 (no result: Htt clearance) | D1 mod confirm 8132 | D1 no dopamine inactive | Isoprot counter inactive
CC1CCC2(CC1)NC(=O)N(CC(=O)NC(=O)NC1CCCC1)C2=O (stereo unspecified)	none (no result: Htt clearance)
O=C(CC1Oc2ccc(Cl)cc2NC1=O)NC1CCCCCC1 (stereo unspecified)	none
COc1cccc(-c2nnc3sc(C4CCCCC4)nn23)c1	D1 allo mod 5.46 (no result: Htt clearance) | D1 mod confirm 12024 | D1 no dopamine inactive | Isoprot counter active
Brc1cnc(N2CCCC2)nc1N1CCOCC1	D1 allo mod 6 | D1 mod confirm 18712 | D1 no dopamine inactive | Isoprot counter active
COC(=O)C1=C(C)NC(=O)NC1C1CC=CCC1 (stereo unspecified)	D1 allo mod 3.3 (no result: M1 antagonist, M1 ag) | D1 mod confirm inactive | D1 no dopamine inactive | Isoprot counter inactive
CC1=NCCN1S(=O)(=O)c1cc(Cl)ccc1Cl	none
CCCSc1nc(SCC(=O)NCc2ccccc2)c2c3c(sc2n1)COC(C)(C)C3	none (no result: M1 antagonist, D1 allo mod, SF-1 act, RORa activator, M1 ag)
O[C@@H](CNC[C@H](O)c1ccccc1)c1ccccc1	none (no result: M1 antagonist, D1 allo mod, SF-1 act, RORa activator, M1 ag)
O=C(CSc1nnnn1-c1ccccc1)N1CCc2ccccc2C1	D1 allo mod 5.4 (no result: Htt clearance) | D1 mod confirm 5840 | Isoprot counter inactive
CC(C)(C)c1cc(-c2ccco2)c(C#N)c(SCC#N)n1	none
CCOC(=O)C(O)(CCC(O)(C(=O)OCC)C(=O)OCC)C(=O)OCC	D1 allo mod 5 | D1 mod confirm 6712 | D1 no dopamine inactive | Isoprot counter inactive
CCN(CC)CCCNC(=O)C1c2ccccc2C(=O)N(C)C1c1ccc(OC)cc1 (stereo unspecified)	none
COc1ccc(-c2cc(C(F)(F)F)nc(N3CCN(C)CC3)n2)cc1	none (no result: M1 antagonist, Htt clearance, M1 ag)
CCn1nnc(-c2ccccc2NC(=O)c2cc(OC)cc(OC)c2)n1	none (no result: Htt clearance)
O=C(c1cccc2ccccc12)N1CCC(N2CCN(c3ccccc3)CC2)CC1	none
CCS(=O)(=O)c1nc2ccccc2n1Cc1ccccc1Cl	D1 allo mod 16 (no result: Htt clearance) | D1 mod confirm 16608 | D1 no dopamine inactive | Isoprot counter active
COC(=O)c1sccc1NC(=O)c1ccncc1	D1 allo mod 11 (no result: Htt clearance) | D1 mod confirm 14580 | D1 no dopamine inactive | Isoprot counter active
CCOC(=O)c1cnc(-n2nc(C)cc2C)nc1Nc1ccc(N(C)C)cc1	D1 allo mod 12 (no result: Htt clearance) | D1 mod confirm 12468 | D1 no dopamine inactive | Isoprot counter active
Cc1cc(NS(=O)(=O)c2ccc(NC(=O)COc3ccccc3C(C)C)cc2)no1	D1 allo mod 4.12 (no result: Htt clearance) | D1 mod confirm 6636 | D1 no dopamine inactive | Isoprot counter inactive
CCOC(=O)C1=C(C)OC(N)=C(C#N)C1c1cc(Cl)c(OCC(N)=O)c(OC)c1 (stereo unspecified)	none (no result: M1 antagonist, D1 allo mod, SF-1 act, RORa activator, M1 ag)
C=CCNc1nc(Nc2ccc(OC)cc2OC)nc(OCC)n1	D1 allo mod 3.8 | D1 mod confirm 10064 | D1 no dopamine inactive | Isoprot counter active
CCOc1ccc2nc(NC(=O)CN3CCC(n4nnc5cc(F)ccc54)CC3)sc2c1	none
O=C(O)Cn1cc(C(=O)c2cccs2)c2ccccc21	none
CCCCNC(=O)CCCCCNS(=O)(=O)c1ccc(OC)cc1	none (no result: Htt clearance)
COC(=O)c1sccc1NC(=O)Cn1nnc(-c2ccc(C)cc2)n1	D1 allo mod 2.4 | D1 mod confirm inactive | D1 no dopamine inactive | Isoprot counter inactive
CSc1nc2c(c(=O)n1Cc1ccccc1)SC(C)C2 (stereo unspecified)	D1 allo mod 5.38 (no result: Htt clearance) | D1 mod confirm 8668 | D1 no dopamine inactive | Isoprot counter active
COc1ccc2c(C)c(C(=O)NCC(C)O)oc2c1OC (stereo unspecified)	D1 allo mod 7.5 (no result: Htt clearance, SF-1 act, RORa activator) | D1 mod confirm 11688 | D1 no dopamine inactive | Isoprot counter active
COC(=O)c1sccc1NC(=O)c1cc(C)on1	D1 allo mod 3.4 | D1 mod confirm 10948 | D1 no dopamine inactive | Isoprot counter active
Cc1cccc(NC(=O)Cn2nnc(-c3cccs3)n2)c1C	none
CC(=O)Nc1c(C(=O)C2CC2)oc2ccccc12	D1 allo mod 8.31 | D1 mod confirm 13456 | D1 no dopamine inactive | Isoprot counter active
Nc1cc(C(=O)N2CCCC2)cc(C(=O)N2CCCC2)c1	none
